According to ChEMBL document CHEMBL4725223, “Structure-activity relationship studies on the inhibition of the bacterial translation of novel Odilorhabdins analogues” (Bioorg Med Chem, 2020):
Converted amounts (≈) assume the structure as drawn. Starred links: 1 amine or outer side, 2 acyl side, 3 side chain; linkers in the order of their positions; H or OH if unused. Non-standard residues stand in square brackets, D forms with d. Residues, ends and D or L forms follow the SMILES beside them. Dab(3S-OH) = NC[C@H](O)[C@H](N)C(=O)O; X1 = O=C([C@@H](CCCO)N[*:1])[*:2]; ΔZArg = N=C(N)NCC/C=C(\N)C(=O)O

What was measured:
Bacterial 70S ribosome = assay: Inhibition of ribosome-mediated translation in Cell-free Escherichia coli protein synthesis system using pCmGFP as plasmid incubated at 30 degreeC measured every 20 mins by invitro coupled transcription-translation system based fluorescence analysis; type: subcellular
Method in brief: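 E. coli cell-free coupled transcription-translation; template was gfp amplified from pCmGFP and cloned into pEXP5-CT, 1 µg plasmid DNA added to start each reaction. Feed buffer added at 30 min. Run at 30 °C, fluorescence (ex 475/em 520 nm) read every 20 min. IC50 taken from the signal 1 h after feed buffer addition.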

Escherichia coli [1] = assay: Antibacterial activity against efflux-defective (deltatolC) Escherichia coli ATCC 25922 by broth microdilution method; type: functional
Method in brief: (§1)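 MIC read by CLSI broth microdilution (M07-A10) from direct colony suspension inocula. Reference strains came from ATCC: wild-type E. coli ATCC 25922 and K. pneumoniae ATCC 13883. An efflux-defective ΔtolC E. coli isogenic to ATCC 25922 was also used.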

Klebsiella pneumoniae [2] = assay: Antibacterial activity against wild type Klebsiella pneumoniae ATCC 13883 by CLSI based broth microdilution method; type: functional; method in brief: as §1
Escherichia coli [3] = assay: Antibacterial activity against wild type Escherichia coli ATCC 25922 by CLSI based broth microdilution method; type: functional; method in brief: as §1
Klebsiella pneumoniae [4] = assay: Antibacterial activity against Klebsiella pneumoniae by CLSI based broth microdilution method; type: functional; method in brief: as §1
Escherichia coli [5] = assay: Antibacterial activity against Escherichia coli by CLSI based broth microdilution method; type: functional; method in brief: as §1

| Structure (SMILES) | IC50 (Bacterial 70S ribosome) [µM] | other results |
| --- | --- | --- |
| C[C@H](NC(=O)[C@H](CCN)NC(=O)[C@@H](N)CCCCN)C(=O)NCC(=O)N[C@H](CCCN)C(=O)N1CCC[C@H]1C(=O)N[C@@H](Cc1c[nH]cn1)C(=O)N[C@@H](CCCCN)C(=O)N/C(=C\CCNC(=N)N)C(=O)O | 17 | – |
| C[C@H](NC(=O)[C@@H](NC(=O)[C@@H](N)CCCCN)[C@@H](O)CN)C(=O)NCC(=O)N[C@H](CC[C@@H](C)N)C(=O)N1CCC[C@H]1C(=O)N[C@@H](Cc1c[nH]cn1)C(=O)N[C@@H](CCCCN)C(=O)N/C(=C\CCNC(=N)N)C(=O)O | > 40 | – |
| C[C@H](N)CC[C@@H](NC(=O)CNC(=O)[C@H](C)NC(=O)[C@@H](NC(=O)[C@@H](N)CCCCN)[C@@H](O)CN)C(=O)N1CCC[C@H]1C(=O)N[C@@H](Cc1c[nH]cn1)C(=O)N[C@@H](CCCCN)C(=O)N/C(=C\CCNC(=N)N)C(=O)O | 17.9 | – |
| C[C@H](NC(=O)[C@@H](NC(=O)[C@@H](N)CCCCN)[C@@H](O)CN)C(=O)NCC(=O)N[C@H](CCCO)C(=O)N1CCC[C@H]1C(=O)N[C@@H](Cc1c[nH]cn1)C(=O)N[C@@H](CCCCN)C(=O)N/C(=C\CCNC(=N)N)C(=O)O (H-K[Dab(3S-OH)]AG[X1]PHK[ΔZArg]-OH) | 1.3 | MIC (Escherichia coli [1]): > 64 µg/mL; MIC (Klebsiella pneumoniae [2]): > 64 µg/mL; MIC (Escherichia coli [3]): > 64 µg/mL |
| CC(=O)NCCC[C@@H](NC(=O)CNC(=O)[C@H](C)NC(=O)[C@@H](NC(=O)[C@@H](N)CCCCN)[C@@H](O)CN)C(=O)N1CCC[C@H]1C(=O)N[C@@H](Cc1c[nH]cn1)C(=O)N[C@@H](CCCCN)C(=O)N/C(=C\CCNC(=N)N)C(=O)O | > 40 | – |
| C[C@H](NC(=O)[C@H](CO)NC(=O)[C@@H](N)CCCCN)C(=O)NCC(=O)N[C@H](CCCN)C(=O)N1CCC[C@H]1C(=O)N[C@@H](Cc1c[nH]cn1)C(=O)N[C@@H](CCCCN)C(=O)N/C(=C\CCNC(=N)N)C(=O)O | > 40 | – |
| CO[C@@H](CN)[C@H](NC(=O)[C@@H](N)CCCCN)C(=O)N[C@@H](C)C(=O)NCC(=O)N[C@H](CCCN)C(=O)N1CCC[C@H]1C(=O)N[C@@H](Cc1c[nH]cn1)C(=O)N[C@@H](CCCCN)C(=O)N/C(=C\CCNC(=N)N)C(=O)O | > 40 | – |
| C[C@H](NC(=O)[C@@H](NC(=O)[C@@H](N)CCCCN)[C@@H](O)C(C)(C)N)C(=O)NCC(=O)N[C@H](CCCN)C(=O)N1CCC[C@H]1C(=O)N[C@@H](Cc1c[nH]cn1)C(=O)N[C@@H](CCCCN)C(=O)N/C(=C\CCNC(=N)N)C(=O)O | > 40 | – |
| C[C@H](NC(=O)[C@@H](NC(=O)[C@@H](N)CCCCN)[C@@H](C)CN)C(=O)NCC(=O)N[C@H](CCCN)C(=O)N1CCC[C@H]1C(=O)N[C@@H](Cc1c[nH]cn1)C(=O)N[C@@H](CCCCN)C(=O)N/C(=C\CCNC(=N)N)C(=O)O | 26.7 | – |
| C[C@H](NC(=O)[C@@H](NC(=O)[C@@H](N)CCCCN)[C@@H](O)[C@H](C)N)C(=O)NCC(=O)N[C@H](CCCN)C(=O)N1CCC[C@H]1C(=O)N[C@@H](Cc1c[nH]cn1)C(=O)N[C@@H](CCCCN)C(=O)N/C(=C\CCNC(=N)N)C(=O)O | > 40 | – |
| C[C@H](NC(=O)[C@@H](NC(=O)[C@@H](N)CCCCN)[C@@H](O)[C@@H](C)N)C(=O)NCC(=O)N[C@H](CCCN)C(=O)N1CCC[C@H]1C(=O)N[C@@H](Cc1c[nH]cn1)C(=O)N[C@@H](CCCCN)C(=O)N/C(=C\CCNC(=N)N)C(=O)O | 10 | – |
| C[C@H](NC(=O)[C@@H](NC(=O)[C@@H](N)CCCCN)[C@@H](O)CN)C(=O)NCC(=O)N[C@H](CCN)C(=O)N1CCC[C@H]1C(=O)N[C@@H](Cc1c[nH]cn1)C(=O)N[C@@H](CCCCN)C(=O)N/C(=C\CCNC(=N)N)C(=O)O | 36.3 | – |
| C[C@H](NC(=O)[C@@H](NC(=O)[C@@H](N)CCCCN)[C@H](C)O)C(=O)NCC(=O)N[C@H](CCCN)C(=O)N1CCC[C@H]1C(=O)N[C@@H](Cc1c[nH]cn1)C(=O)N[C@@H](CCCCN)C(=O)N/C(=C\CCNC(=N)N)C(=O)O | > 40 | – |
| CNCCC[C@@H](NC(=O)CNC(=O)[C@H](C)NC(=O)[C@@H](NC(=O)[C@@H](N)CCCCN)[C@@H](O)CN)C(=O)N1CCC[C@H]1C(=O)N[C@@H](Cc1c[nH]cn1)C(=O)N[C@@H](CCCCN)C(=O)N/C(=C\CCNC(=N)N)C(=O)O | > 40 | – |
| C[C@H](NC(=O)[C@@H](NC(=O)[C@@H](N)CCCCN)[C@@H](O)CN)C(=O)NCC(=O)N[C@H](CCCCN)C(=O)N1CCC[C@H]1C(=O)N[C@@H](Cc1c[nH]cn1)C(=O)N[C@@H](CCCCN)C(=O)N/C(=C\CCNC(=N)N)C(=O)O | > 40 | – |
| C[C@H](NC(=O)[C@@H](NC(=O)[C@@H](N)CCCCN)[C@@H](O)CN)C(=O)NCC(=O)N[C@](C)(CCCN)C(=O)N1CCC[C@H]1C(=O)N[C@@H](Cc1c[nH]cn1)C(=O)N[C@@H](CCCCN)C(=O)N/C(=C\CCNC(=N)N)C(=O)O | 18.1 | – |
| CNC[C@H](O)[C@H](NC(=O)[C@@H](N)CCCCN)C(=O)N[C@@H](C)C(=O)NCC(=O)N[C@H](CCCN)C(=O)N1CCC[C@H]1C(=O)N[C@@H](Cc1c[nH]cn1)C(=O)N[C@@H](CCCCN)C(=O)N/C(=C\CCNC(=N)N)C(=O)O | 3.2 | MIC (Escherichia coli [1]): 64 µg/mL (≈ 61.8 µM); MIC (Klebsiella pneumoniae [2]): 32 µg/mL (≈ 30.9 µM); MIC (Escherichia coli [3]): 64 µg/mL (≈ 61.8 µM) |
| C[C@H](NC(=O)[C@@H](NC(=O)[C@@H](N)CCCCN)[C@@H](O)CCN)C(=O)NCC(=O)N[C@H](CCCN)C(=O)N1CCC[C@H]1C(=O)N[C@@H](Cc1c[nH]cn1)C(=O)N[C@@H](CCCCN)C(=O)N/C(=C\CCNC(=N)N)C(=O)O | 14.4 | – |
| CCCC[C@@H](NC(=O)CNC(=O)[C@H](C)NC(=O)[C@@H](NC(=O)[C@@H](N)CCCCN)[C@@H](O)CN)C(=O)N1CCC[C@H]1C(=O)N[C@@H](Cc1c[nH]cn1)C(=O)N[C@@H](CCCCN)C(=O)N/C(=C\CCNC(=N)N)C(=O)O | > 40 | – |
| C[C@H](NC(=O)[C@@H](NC(=O)[C@@H](N)CCCCN)[C@@H](O)CN)C(=O)NCC(=O)N[C@H](CCCN)C(=O)N1CCC[C@H]1C(=O)N[C@@H](Cc1cnc[nH]1)C(=O)N[C@@H](CCCCN)C(=O)N/C(=C\CCNC(=N)N)C(=O)O | 0.5 | MIC (Escherichia coli [1]): 8 µg/mL (≈ 7.83 µM); MIC90 (Klebsiella pneumoniae [4]): 8 µg/mL (≈ 7.83 µM); MIC90 (Escherichia coli [5]): 32 µg/mL (≈ 31.3 µM); MIC (Klebsiella pneumoniae [2]): 4 µg/mL (≈ 3.92 µM); MIC (Escherichia coli [3]): 8 µg/mL (≈ 7.83 µM) |
| C[C@H](NC(=O)[C@@H](NC(=O)[C@@H](N)CCCCN)[C@H](O)CN)C(=O)NCC(=O)N[C@H](CCCN)C(=O)N1CCC[C@H]1C(=O)N[C@@H](Cc1c[nH]cn1)C(=O)N[C@@H](CCCCN)C(=O)N/C(=C\CCNC(=N)N)C(=O)O | > 40 | – |
